# Experimental data as given in ChEMBL document CHEMBL5058577, “EUbOPEN Chemogenomics Library 2 (Multiplex)” (2022).
# Tested on: Fibroblast
# Assay: Multiplex assay against human fibroblast
# Assay type: toxicity, cell-based
# In short: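 Hoechst33342, BioTracker Green Microtubule Cytoskeleton Dye, MitoTracker Red and Annexin V Alexa Fluor 680 were added to live cells at seeding, and imaging on a CQ1 microscope at 37°C and 5% CO2 followed compound addition. Gating by CellPathfinder machine learning separated cells into Hoechst high-intensity objects or normal cells, then normal cells into healthy, pyknosed or fragmented nuclei, then pyknosed cells into mitotic or apoptotic. Per cents of healthy-nucleus cells are reported for the tubulin, mitochondrial-mass and membrane-permeability phenotypes.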
# [1] = 12 h, 1 µM, compound concentration 1 uM, replicate 1
# [2] = 12 h, 1 µM, compound concentration 1 uM, replicate 2
# [3] = 12 h, 10 µM, compound concentration 10 uM, replicate 1
# [4] = 12 h, 10 µM, compound concentration 10 uM, replicate 2
# [5] = 24 h, 1 µM, compound concentration 1 uM, replicate 1
# [6] = 24 h, 1 µM, compound concentration 1 uM, replicate 2
# [7] = 24 h, 10 µM, compound concentration 10 uM, replicate 1
# [8] = 24 h, 10 µM, compound concentration 10 uM, replicate 2
# [9] = 48 h, 1 µM, compound concentration 1 uM, replicate 1
# [10] = 48 h, 1 µM, compound concentration 1 uM, replicate 2
# [11] = 48 h, 10 µM, compound concentration 10 uM, replicate 1
# [12] = 48 h, 10 µM, compound concentration 10 uM, replicate 2
smiles,measurement,setting,value
CCn1c(-c2nc3cc(C(=O)N4CCCC(N)C4)ccc3n2C)cc2ccccc21.Cl (stereo unspecified),Population Apoptotic (%),[1],63%
same,Population Fragmented Nuclei (%),[1],17%
same,Population Healthy Nuclei (%),[1],67%
same,Population Hoechst High Intensity Objects (%),[1],3%
same,Population Membrane Permeable-Phenotype (%),[1],0%
same,Population Mitochondria Different-Phenotype (%),[1],4%
same,Population Mitotic Cells (%),[1],36%
same,Population Normal (%),[1],96%
same,Population Pyknosed Nuclei (%),[1],15%
same,Population Tubulin-Different-Phenotype (%),[1],27%
same,Total Cell Count,[1],128
same,Population Apoptotic (%),[2],32%
same,Population Fragmented Nuclei (%),[2],21%
same,Population Healthy Nuclei (%),[2],54%
same,Population Hoechst High Intensity Objects (%),[2],5%
same,Population Membrane Permeable-Phenotype (%),[2],2%
same,Population Mitochondria Different-Phenotype (%),[2],17%
same,Population Mitotic Cells (%),[2],67%
same,Population Normal (%),[2],94%
same,Population Pyknosed Nuclei (%),[2],23%
same,Population Tubulin-Different-Phenotype (%),[2],41%
same,Total Cell Count,[2],167
same,Population Apoptotic (%),[3],41%
same,Population Fragmented Nuclei (%),[3],22%
same,Population Healthy Nuclei (%),[3],63%
same,Population Hoechst High Intensity Objects (%),[3],1%
same,Population Membrane Permeable-Phenotype (%),[3],0%
same,Population Mitochondria Different-Phenotype (%),[3],18%
same,Population Mitotic Cells (%),[3],58%
same,Population Normal (%),[3],98%
same,Population Pyknosed Nuclei (%),[3],14%
same,Population Tubulin-Different-Phenotype (%),[3],69%
same,Total Cell Count,[3],221
same,Population Apoptotic (%),[4],38%
same,Population Fragmented Nuclei (%),[4],32%
same,Population Healthy Nuclei (%),[4],37%
same,Population Hoechst High Intensity Objects (%),[4],3%
same,Population Mitochondria Different-Phenotype (%),[4],19%
same,Population Mitotic Cells (%),[4],61%
same,Population Normal (%),[4],96%
same,Population Pyknosed Nuclei (%),[4],29%
same,Population Tubulin-Different-Phenotype (%),[4],80%
same,Total Cell Count,[4],186
same,Population Apoptotic (%),[5],50%
same,Population Fragmented Nuclei (%),[5],22%
same,Population Healthy Nuclei (%),[5],68%
same,Population Hoechst High Intensity Objects (%),[5],0%
same,Population Membrane Permeable-Phenotype (%),[5],0%
same,Population Mitochondria Different-Phenotype (%),[5],5%
same,Population Mitotic Cells (%),[5],50%
same,Population Normal (%),[5],99%
same,Population Pyknosed Nuclei (%),[5],9%
same,Population Tubulin-Different-Phenotype (%),[5],30%
same,Total Cell Count,[5],127
same,Population Apoptotic (%),[6],55%
same,Population Fragmented Nuclei (%),[6],27%
same,Population Healthy Nuclei (%),[6],54%
same,Population Hoechst High Intensity Objects (%),[6],9%
same,Population Membrane Permeable-Phenotype (%),[6],3%
same,Population Mitochondria Different-Phenotype (%),[6],20%
same,Population Mitotic Cells (%),[6],44%
same,Population Normal (%),[6],90%
same,Population Pyknosed Nuclei (%),[6],17%
same,Population Tubulin-Different-Phenotype (%),[6],41%
same,Total Cell Count,[6],184
same,Population Apoptotic (%),[7],70%
same,Population Fragmented Nuclei (%),[7],22%
same,Population Healthy Nuclei (%),[7],66%
same,Population Hoechst High Intensity Objects (%),[7],3%
same,Population Membrane Permeable-Phenotype (%),[7],0%
same,Population Mitochondria Different-Phenotype (%),[7],22%
same,Population Mitotic Cells (%),[7],29%
same,Population Normal (%),[7],96%
same,Population Pyknosed Nuclei (%),[7],10%
same,Population Tubulin-Different-Phenotype (%),[7],76%
same,Total Cell Count,[7],231
same,Population Apoptotic (%),[8],59%
same,Population Fragmented Nuclei (%),[8],30%
same,Population Healthy Nuclei (%),[8],46%
same,Population Hoechst High Intensity Objects (%),[8],4%
same,Population Membrane Permeable-Phenotype (%),[8],2%
same,Population Mitochondria Different-Phenotype (%),[8],32%
same,Population Mitotic Cells (%),[8],40%
same,Population Normal (%),[8],95%
same,Population Pyknosed Nuclei (%),[8],23%
same,Population Tubulin-Different-Phenotype (%),[8],82%
same,Total Cell Count,[8],189
same,Population Apoptotic (%),[9],66%
same,Population Fragmented Nuclei (%),[9],23%
same,Population Healthy Nuclei (%),[9],67%
same,Population Hoechst High Intensity Objects (%),[9],2%
same,Population Membrane Permeable-Phenotype (%),[9],1%
same,Population Mitochondria Different-Phenotype (%),[9],3%
same,Population Mitotic Cells (%),[9],33%
same,Population Normal (%),[9],97%
same,Population Pyknosed Nuclei (%),[9],8%
same,Population Tubulin-Different-Phenotype (%),[9],29%
same,Total Cell Count,[9],137
same,Population Apoptotic (%),[10],51%
same,Population Fragmented Nuclei (%),[10],32%
same,Population Healthy Nuclei (%),[10],51%
same,Population Hoechst High Intensity Objects (%),[10],5%
same,Population Membrane Permeable-Phenotype (%),[10],2%
same,Population Mitochondria Different-Phenotype (%),[10],23%
same,Population Mitotic Cells (%),[10],48%
same,Population Normal (%),[10],94%
same,Population Pyknosed Nuclei (%),[10],15%
same,Population Tubulin-Different-Phenotype (%),[10],49%
same,Total Cell Count,[10],193
same,Population Apoptotic (%),[11],83%
same,Population Fragmented Nuclei (%),[11],19%
same,Population Healthy Nuclei (%),[11],72%
same,Population Hoechst High Intensity Objects (%),[11],3%
same,Population Membrane Permeable-Phenotype (%),[11],0%
same,Population Mitochondria Different-Phenotype (%),[11],22%
same,Population Mitotic Cells (%),[11],16%
same,Population Normal (%),[11],96%
same,Population Pyknosed Nuclei (%),[11],8%
same,Population Tubulin-Different-Phenotype (%),[11],85%
same,Total Cell Count,[11],232
same,Population Apoptotic (%),[12],60%
same,Population Fragmented Nuclei (%),[12],33%
same,Population Healthy Nuclei (%),[12],57%
same,Population Mitochondria Different-Phenotype (%),[12],16%
same,Population Mitotic Cells (%),[12],40%
same,Total Cell Count,[12],231
